From ChEMBL document CHEMBL4038284, “Synthesis of novel quinoline-based 4,5-dihydro-1H-pyrazoles as potential anticancer, antifungal, antibacterial and antiprotozoal agents” (Eur J Med Chem, 2017)
Converted amounts (≈) assume the structure as drawn.

Experiments:
[1] = system: Candida albicans; test: Growth inhibition of Candida albicans ATCC 10231 at 31.25 ug/ml incubated for 48 hrs under dark condition by broth microdilution method relative to control; format: functional; settings: ATCC 10231, 48 h, read-out: GI
Method in brief: (§1)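 CLSI M27-A3 broth microdilution in RPMI-1640, DMSO ≤1%. Inoculum 1-5 × 10^3 CFU/mL. Incubated 48 h at 30 °C, dark. % inhibition = 100 − (OD405 test − sterility control)/(OD405 growth control − sterility control), with growth and sterility control wells. Triplicate.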

[2] = system: Leishmania panamensis; test: Antileshmanial activity against EpiR/GFP fused Leishmania panamensis MHOM/CO/87/UA140 intracellular amastigotes infected in human […] cells after 72 hrs by flow cytometric method; format: functional, cell-based; settings: MHOM/CO/87/UA140, 72 h
Method in brief: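 PMA-treated U-937 cells (3 × 10^5 cells/mL) infected with stationary-phase GFP L. panamensis promastigotes (15:1), 3 h at 34 °C, then washed. After 24 h, compounds added at 50, 12.5, 3.125 and 0.78 µg/mL for 72 h at 37 °C. EC50 by Probit; triplicate, two experiments.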

[3] = system: Klebsiella pneumoniae; test: Antibacterial activity against ESBL positive Klebsiella pneumoniae ATCC 700603 after 24 hrs by resazurin dye based microdilution assay; format: functional; settings: Klebsiella pneumoniae, 700603, 24 h
Method in brief: (§2)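 MIC taken as the lowest concentration giving visible inhibition and/or by resazurin (1 mg/mL). Gentamicin was the control. Run in duplicate, repeated at least three times.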

[4] = system: Candida albicans; test: Antifungal activity against Candida albicans ATCC 10231 incubated for 48 hrs under dark condition by broth microdilution method; format: functional; settings: ATCC 10231, 48 h
Method in brief: (§3)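 CLSI M27-A3 broth microdilution in RPMI-1640, DMSO ≤1%, compounds at 250-0.98 µg/mL final. Inoculum 1-5 × 10^3 CFU/mL. Incubated 48 h at 30 °C in a moist dark chamber, read at OD405. MIC80 and MIC50 taken from % inhibition dose-response curves (mean ± SEM, triplicate). Amphotericin B was the positive control.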

[5] = system: Cryptococcus neoformans; test: Growth inhibition of Cryptococcus neoformans ATCC 32264 at 7.8 ug/ml incubated for 48 hrs under dark condition by broth microdilution method relative to control; format: functional; settings: ATCC 32264, 48 h, read-out: GI; method in brief: as §1
[6] = system: Cryptococcus neoformans; test: Growth inhibition of Cryptococcus neoformans ATCC 32264 at 3.4 ug/ml incubated for 48 hrs under dark condition by broth microdilution method relative to control; format: functional; settings: ATCC 32264, 48 h, read-out: GI
[7] = system: Candida albicans; test: Growth inhibition of Candida albicans ATCC 10231 at 15.62 ug/ml incubated for 48 hrs under dark condition by broth microdilution method relative to control; format: functional; settings: ATCC 10231, 48 h, read-out: GI; method in brief: as §1
[8] = system: Candida albicans; test: Growth inhibition of Candida albicans ATCC 10231 at 62.5 ug/ml incubated for 48 hrs under dark condition by broth microdilution method relative to control; format: functional; settings: ATCC 10231, 48 h, read-out: GI; method in brief: as §1
[9] = system: Trypanosoma cruzi; test: Antitrypanosomal activity against Trypanosoma cruzi Tulahuen intracellular amastigote harboring LacZ infected in human U937 cells after 72 hrs by CPRG/Nonidet reagent based spectrophotometric method; format: functional, cell-based; settings: U-937, 72 h
Method in brief: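 U-937 cells at 2.5 × 10^5 cells/mL in RPMI-1640 with 10% serum and 0.1 µg/mL PMA were infected with β-galactosidase-transfected Tulahuen epimastigotes at 5 parasites per cell. Infected cells were exposed to 50, 12.5, 3.125 and 0.78 µg/mL for 72 h. CPRG (100 uM) and 0.1% Nonidet P-40 were added for 3 h, read at 570 nm. EC50 by Probit. Triplicate, at least two experiments; benznidazole as reference.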

[10] = system: Plasmodium falciparum; test: Antiplasmodial activity against chloroquine-sensitive Plasmodium falciparum 3D7 assessed as reduction in parasitic LDH activity after 48 hrs by Malstat reagent based […] method; format: functional; settings: 3D7, 48 h
Method in brief: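 Unsynchronized P. falciparum 3D7 at 0.5% parasitemia and 1% hematocrit in RPMI with 3% Albumax II. Exposed to 100, 25, 6.25 and 1.56 µg/mL for 48 h at 37 °C under 90% N2/5% CO2/5% O2. After three freeze-thaw cycles, LDH measured with Malstat and NBT/PES, 1 h in the dark, read at 650 nm. IC50 by Probit; triplicate, ≥2 experiments.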

[11] = system: Candida albicans; test: Growth inhibition of Candida albicans ATCC 10231 at 3.4 ug/ml incubated for 48 hrs under dark condition by broth microdilution method relative to control; format: functional; settings: ATCC 10231, 48 h, read-out: GI
[12] = system: Pseudomonas aeruginosa; test: Antibacterial activity against Pseudomonas aeruginosa ATCC 27853 after 24 hrs by resazurin dye based microdilution assay; format: functional; settings: ATCC 27853, 24 h; method in brief: as §2
[13] = system: Candida albicans; test: Growth inhibition of Candida albicans ATCC 10231 at 250 ug/ml incubated for 48 hrs under dark condition by broth microdilution method relative to control; format: functional; settings: ATCC 10231, 48 h, read-out: GI; method in brief: as §1
[14] = system: Cryptococcus neoformans; test: Growth inhibition of Cryptococcus neoformans ATCC 32264 at 15.62 ug/ml incubated for 48 hrs under dark condition by broth microdilution method relative to control; format: functional; settings: ATCC 32264, 48 h, read-out: GI; method in brief: as §1
[15] = system: U-937; test: Cytotoxicity against human U937 cells after 72 hrs by MTT assay; format: cell-based; settings: u-937, 72 h
Method in brief: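 Exponentially growing U-937 at 1 × 10^5 cells/mL in RPMI-1640 with 10% FBS were exposed to 200, 50, 12.5 and 3.125 µg/mL for 72 h at 37 °C, 5% CO2. MTT for 3 h, stopped with isopropanol/SDS, formazan read at 570 nm, blank-corrected. LC50 by Probit from % viability against untreated cells. Triplicate, at least two independent experiments.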

[16] = system: Cryptococcus neoformans; test: Growth inhibition of Cryptococcus neoformans ATCC 32264 at 62.5 ug/ml incubated for 48 hrs under dark condition by broth microdilution method relative to control; format: functional; settings: ATCC 32264, 48 h, read-out: GI; method in brief: as §1
[17] = system: Cryptococcus neoformans; test: Growth inhibition of Cryptococcus neoformans ATCC 32264 at 31.25 ug/ml incubated for 48 hrs under dark condition by broth microdilution method relative to control; format: functional; settings: ATCC 32264, 48 h, read-out: GI; method in brief: as §1
[18] = system: Staphylococcus aureus; test: Antibacterial activity against vancomycin-intermediate Staphylococcus aureus after 24 hrs by resazurin dye based microdilution assay; format: functional; method in brief: as §2
[19] = system: Staphylococcus aureus; test: Antibacterial activity against methicillin-sensitive Staphylococcus aureus ATCC 25923 after 24 hrs by resazurin dye based microdilution assay; format: functional; settings: ATCC 25923, 24 h; method in brief: as §2
[20] = system: Cryptococcus neoformans; test: Growth inhibition of Cryptococcus neoformans ATCC 32264 at 250 ug/ml incubated for 48 hrs under dark condition by broth microdilution method relative to control; format: functional; settings: ATCC 32264, 48 h, read-out: GI; method in brief: as §1
[21] = system: Staphylococcus aureus; test: Antibacterial activity against methicillin-resistant Staphylococcus aureus ATCC 43300 after 24 hrs by resazurin dye based microdilution assay; format: functional; settings: ATCC 43300, 24 h
Method in brief: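 Broth microdilution in Mueller Hinton broth, inoculum 5 × 10^5 – 8 × 10^5. Compound stocks diluted in MHB with 5% DMSO and 0.1% Tween 80. Incubation 24 h at 35-37 °C. MIC is the lowest concentration with visible growth inhibition and/or by resazurin (1 mg/mL) read-out. Gentamicin as control. Run in duplicate, replicated at least three times.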

[22] = system: Cryptococcus neoformans; test: Growth inhibition of Cryptococcus neoformans ATCC 32264 at 125 ug/ml incubated for 48 hrs under dark condition by broth microdilution method relative to control; format: functional; settings: ATCC 32264, 48 h, read-out: GI; method in brief: as §1
[23] = system: Escherichia coli; test: Antibacterial activity against Escherichia coli ATCC 25922 after 24 hrs by resazurin dye based microdilution assay; format: functional; settings: ATCC 25922, 24 h; method in brief: as §2
[24] = system: Candida albicans; test: Growth inhibition of Candida albicans ATCC 10231 at 7.8 ug/ml incubated for 48 hrs under dark condition by broth microdilution method relative to control; format: functional; settings: ATCC 10231, 48 h, read-out: GI; method in brief: as §1
[25] = system: Neisseria gonorrhoeae; test: Antibacterial activity against beta lactamase positive Neisseria gonorrhoeae ATCC 31426 by oxidase test; format: functional
Method in brief: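 Agar dilution MIC on GC agar with 1% isovitalex containing increasing compound concentrations. Plates inoculated with about 1×10^4 CFU (5 µL). MIC is the lowest concentration that inhibited growth, with growth confirmed by oxidase test. Run in duplicate, repeated at least three times.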

[26] = system: Klebsiella pneumoniae; test: Antibacterial activity against carbapenemase positive Klebsiella pneumoniae BAA 1705 after 24 hrs by resazurin dye based microdilution assay; format: functional; settings: BAA 1705, 24 h; method in brief: as §2
[27] = system: Cryptococcus neoformans; test: Antifungal activity against Cryptococcus neoformans ATCC 32264 incubated for 48 hrs under dark condition by broth microdilution method; format: functional; settings: ATCC 32264, 48 h; method in brief: as §3
[28] = system: Candida albicans; test: Growth inhibition of Candida albicans ATCC 10231 at 125 ug/ml incubated for 48 hrs under dark condition by broth microdilution method relative to control; format: functional; settings: ATCC 10231, 48 h, read-out: GI; method in brief: as §1

SMILES	inhibition of growth at 31.25 µg/mL [1] [%]	EC50 [2] [mg/L]	MIC [3] [mg/L]	MIC50 [4] [mg/L]	MIC80 [4] [mg/L]	inhibition of growth at 7.8 µg/mL [5] [%]	inhibition of growth at 3.4 µg/mL [6] [%]	inhibition of growth at 15.62 µg/mL [7] [%]	inhibition of growth at 62.5 µg/mL [8] [%]	EC50 [9] [mg/L]	EC50 [10] [mg/L]	inhibition of growth at 3.4 µg/mL [11] [%]	MIC [12] [mg/L]	inhibition of growth at 250 µg/mL [13] [%]	inhibition of growth at 15.62 µg/mL [14] [%]	LC50 [15] [mg/L]	inhibition of growth at 62.5 µg/mL [16] [%]	inhibition of growth at 31.25 µg/mL [17] [%]	MIC [18] [mg/L]	MIC [19] [mg/L]	also measured
O=C(/C=C/c1cccc(Nc2ccnc3cc(Cl)ccc23)c1)c1ccccc1	31.7	2.54 (≈ 6.6 µM)	> 1000	≥ 250	≥ 250	25.6	17.9	27.7	36.2	> 0.8	10.3 (≈ 26.7 µM)	21.5	> 1000	43.5	32.3	1.5 (≈ 3.9 µM)	80.8	52.5	> 1000	> 1000	inhibition of growth at 250 µg/mL [20]: 100%; MIC [21]: > 1000 mg/L; inhibition of growth at 125 µg/mL [22]: 89.5%; MIC [23]: > 1000 mg/L; inhibition of growth at 7.8 µg/mL [24]: 25.2%; MIC [25]: > 1000 mg/L; MIC [26]: > 1000 mg/L; MIC50 [27]: 31.2 mg/L (≈ 81.2 µM); MIC80 [27]: 62.5 mg/L (≈ 162 µM); inhibition of growth at 125 µg/mL [28]: 36.7%
CC(=O)N1N=C(c2ccc(Br)cc2)CC1c1cccc(Nc2ccnc3cc(Cl)ccc23)c1 (stereo not given)	15.7	3.66 (≈ 7.04 µM)	> 1000	≥ 250	≥ 250	16.9	15.4	15	19.1	3.7 (≈ 7.12 µM)	50.1 (≈ 96.3 µM)	13.7	> 1000	29.9	18.3	10.2 (≈ 19.6 µM)	23.6	19.6	> 1000	> 1000	inhibition of growth at 250 µg/mL [20]: 71.2%; MIC [21]: > 1000 mg/L; inhibition of growth at 125 µg/mL [22]: 48.4%; MIC [23]: > 1000 mg/L; inhibition of growth at 7.8 µg/mL [24]: 13.9%; MIC [25]: > 1000 mg/L; MIC [26]: > 1000 mg/L; MIC50 [27]: 250 mg/L (≈ 481 µM); MIC80 [27]: ≥ 250 mg/L; inhibition of growth at 125 µg/mL [28]: 27.9%
